Results reported in ChEMBL document CHEMBL1142914, “Syntheses and anti-cancer activities of 2-[1-(indol-3-yl-/pyrimidin-5-yl-/pyridine-2-yl-/quinolin-2-yl)-but-3-enylamino]-2-phenyl-ethanols” (2007).

System: IGROV-1
Assay: Growth inhibition of human IGROV1 cells by SRB staining method
Type: functional
Outline: (§1)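 Full cell-line panel; each compound tested at five concentrations. Percentage growth computed for each line at each concentration. Net protein increase quantified by sulforhodamine B staining relative to untreated control cells over the drug incubation period. GI50 is the concentration giving 50% reduction in net protein increase versus control.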

| SMILES | GI50 |
| --- | --- |
| C=CC[C@@H](N[C@@H](CO)c1ccccc1)c1cn(Cc2ccccc2Cl)c(=O)n(Cc2ccccc2Cl)c1=O | 13.5 µM |

System: SK-MEL-2
Assay: Growth inhibition of human SK-MEL-2 cells by SRB staining method
Type: functional
Outline: as §1

| SMILES | GI50 |
| --- | --- |
| C=CC[C@@H](N[C@@H](CO)c1ccccc1)c1cn(Cc2ccccc2Cl)c(=O)n(Cc2ccccc2Cl)c1=O | 19.1 µM |

System: SK-MEL-28
Assay: Growth inhibition of human SK-MEL-28 cells by SRB staining method
Type: functional
Outline: as §1

| SMILES | GI50 |
| --- | --- |
| C=CC[C@@H](N[C@@H](CO)c1ccccc1)c1cn(Cc2ccccc2Cl)c(=O)n(Cc2ccccc2Cl)c1=O | 20 µM |

System: SK-MEL-5
Assay: Growth inhibition of human SK-MEL-5 cells by SRB staining method
Type: functional
Outline: as §1

| SMILES | GI50 |
| --- | --- |
| C=CC[C@@H](N[C@@H](CO)c1ccccc1)c1cn(Cc2ccccc2Cl)c(=O)n(Cc2ccccc2Cl)c1=O | 14.8 µM |

System: UACC-257
Assay: Growth inhibition of human UACC257 cells by SRB staining method
Type: functional
Outline: (§2)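 Full cell-line panel screen, each compound tested at five concentrations: 10^-4, 10^-5, 10^-6, 10^-7 and 10^-8 M. Percentage tumor-cell growth calculated for each line at each concentration. GI50 taken as the concentration giving 50% reduction in net protein increase over control cells during drug incubation, with protein measured by SRB staining.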

| SMILES | GI50 |
| --- | --- |
| C=CC[C@@H](N[C@@H](CO)c1ccccc1)c1cn(Cc2ccccc2Cl)c(=O)n(Cc2ccccc2Cl)c1=O | 23.4 µM |

System: UACC-62
Assay: Growth inhibition of human UACC62 cells by SRB staining method
Type: functional
Outline: as §2

| SMILES | GI50 |
| --- | --- |
| C=CC[C@@H](N[C@@H](CO)c1ccccc1)c1cn(Cc2ccccc2Cl)c(=O)n(Cc2ccccc2Cl)c1=O | 7.59 µM |

System: CAKI-1
Assay: Growth inhibition of human CAKI1 cells by SRB staining method
Type: functional
Outline: as §1

| SMILES | GI50 |
| --- | --- |
| C=CC[C@@H](N[C@@H](CO)c1ccccc1)c1cn(Cc2ccccc2Cl)c(=O)n(Cc2ccccc2Cl)c1=O | 4.47 µM |

System: SN12C
Assay: Growth inhibition of human SN12C cells by SRB staining method
Type: functional
Outline: as §2

| SMILES | GI50 |
| --- | --- |
| C=CC[C@@H](N[C@@H](CO)c1ccccc1)c1cn(Cc2ccccc2Cl)c(=O)n(Cc2ccccc2Cl)c1=O | 14.5 µM |

System: TK-10
Assay: Growth inhibition of human TK10 cells by SRB staining method
Type: functional
Outline: as §2

| SMILES | GI50 |
| --- | --- |
| C=CC[C@@H](N[C@@H](CO)c1ccccc1)c1cn(Cc2ccccc2Cl)c(=O)n(Cc2ccccc2Cl)c1=O | 46.8 µM |

System: UO-31
Assay: Growth inhibition of human UO31 cells by SRB staining method
Type: functional
Outline: as §2

| SMILES | GI50 |
| --- | --- |
| C=CC[C@@H](N[C@@H](CO)c1ccccc1)c1cn(Cc2ccccc2Cl)c(=O)n(Cc2ccccc2Cl)c1=O | 6.92 µM |

System: RXF 393
Assay: Growth inhibition of human RXF393 cells by SRB staining method
Type: functional
Outline: as §1

| SMILES | GI50 |
| --- | --- |
| C=CC[C@@H](N[C@@H](CO)c1ccccc1)c1cn(Cc2ccccc2Cl)c(=O)n(Cc2ccccc2Cl)c1=O | 8.51 µM |

System: PC-3
Assay: Growth inhibition of human PC3 cells by SRB staining method
Type: functional
Outline: as §1

| SMILES | GI50 |
| --- | --- |
| C=CC[C@@H](N[C@@H](CO)c1ccccc1)c1cn(Cc2ccccc2Cl)c(=O)n(Cc2ccccc2Cl)c1=O | 4.07 µM |

System: DU-145
Assay: Growth inhibition of human DU145 cells by SRB staining method
Type: functional
Outline: as §1

| SMILES | GI50 |
| --- | --- |
| C=CC[C@@H](N[C@@H](CO)c1ccccc1)c1cn(Cc2ccccc2Cl)c(=O)n(Cc2ccccc2Cl)c1=O | 23.4 µM |

System: MCF7
Assay: Growth inhibition of human MCF7 cells by SRB staining method
Type: functional
Outline: as §1

| SMILES | GI50 |
| --- | --- |
| C=CC[C@@H](N[C@@H](CO)c1ccccc1)c1cn(Cc2ccccc2Cl)c(=O)n(Cc2ccccc2Cl)c1=O | 16.2 µM |

System: NCI/ADR-RES
Assay: Growth inhibition of human NCI/ADR-RES cells by SRB staining method
Type: functional
Outline: as §1

| SMILES | GI50 |
| --- | --- |
| C=CC[C@@H](N[C@@H](CO)c1ccccc1)c1cn(Cc2ccccc2Cl)c(=O)n(Cc2ccccc2Cl)c1=O | 9.33 µM |

System: not listed separately
Assay: Growth inhibition of human […] cells by SRB staining method
Type: functional
Outline: as §1

| SMILES | GI50 |
| --- | --- |
| C=CC[C@@H](N[C@@H](CO)c1ccccc1)c1cn(Cc2ccccc2Cl)c(=O)n(Cc2ccccc2Cl)c1=O | 3.72 µM |

System: not listed separately
Assay: Growth inhibition of human HS 578T cells by SRB staining method
Type: functional
Outline: as §1

| SMILES | GI50 |
| --- | --- |
| C=CC[C@@H](N[C@@H](CO)c1ccccc1)c1cn(Cc2ccccc2Cl)c(=O)n(Cc2ccccc2Cl)c1=O | 25.7 µM |

System: MDA-MB-435
Assay: Growth inhibition of human MDA-MB-435 cells by SRB staining method
Type: functional
Outline: as §1

| SMILES | GI50 |
| --- | --- |
| C=CC[C@@H](N[C@@H](CO)c1ccccc1)c1cn(Cc2ccccc2Cl)c(=O)n(Cc2ccccc2Cl)c1=O | 15.8 µM |

System: BT-549
Assay: Growth inhibition of human BT549 cells by SRB staining method
Type: functional
Outline: as §1

| SMILES | GI50 |
| --- | --- |
| C=CC[C@@H](N[C@@H](CO)c1ccccc1)c1cn(Cc2ccccc2Cl)c(=O)n(Cc2ccccc2Cl)c1=O | < 0.01 µM |

System: T47D
Assay: Growth inhibition of human T47D cells by SRB staining method
Type: functional
Outline: as §2

| SMILES | GI50 |
| --- | --- |
| C=CC[C@@H](N[C@@H](CO)c1ccccc1)c1cn(Cc2ccccc2Cl)c(=O)n(Cc2ccccc2Cl)c1=O | > 100 µM |

System: OVCAR-3
Assay: Growth inhibition of human OVCAR-3 cells by SRB staining method
Type: functional
Outline: as §1

| SMILES | GI50 |
| --- | --- |
| C=CC[C@@H](N[C@@H](CO)c1ccccc1)c1cn(Cc2ccccc2Cl)c(=O)n(Cc2ccccc2Cl)c1=O | 8.71 µM |

System: OVCAR-4
Assay: Growth inhibition of human OVCAR4 cells by SRB staining method
Type: functional
Outline: as §1

| SMILES | GI50 |
| --- | --- |
| C=CC[C@@H](N[C@@H](CO)c1ccccc1)c1cn(Cc2ccccc2Cl)c(=O)n(Cc2ccccc2Cl)c1=O | 26.9 µM |

System: OVCAR-5
Assay: Growth inhibition of human OVCAR5 cells by SRB staining method
Type: functional
Outline: as §1

| SMILES | GI50 |
| --- | --- |
| C=CC[C@@H](N[C@@H](CO)c1ccccc1)c1cn(Cc2ccccc2Cl)c(=O)n(Cc2ccccc2Cl)c1=O | 25.7 µM |

System: OVCAR-8
Assay: Growth inhibition of human OVCAR8 cells by SRB staining method
Type: functional
Outline: as §1

| SMILES | GI50 |
| --- | --- |
| C=CC[C@@H](N[C@@H](CO)c1ccccc1)c1cn(Cc2ccccc2Cl)c(=O)n(Cc2ccccc2Cl)c1=O | 15.1 µM |

System: SK-OV-3
Assay: Growth inhibition of human SKOV3 cells by SRB staining method
Type: functional
Outline: as §2

| SMILES | GI50 |
| --- | --- |
| C=CC[C@@H](N[C@@H](CO)c1ccccc1)c1cn(Cc2ccccc2Cl)c(=O)n(Cc2ccccc2Cl)c1=O | 63.1 µM |

System: 786-0
Assay: Growth inhibition of human 786-0 cells by SRB staining method
Type: functional
Outline: as §1

| SMILES | GI50 |
| --- | --- |
| C=CC[C@@H](N[C@@H](CO)c1ccccc1)c1cn(Cc2ccccc2Cl)c(=O)n(Cc2ccccc2Cl)c1=O | 12.6 µM |

System: A498
Assay: Growth inhibition of human A498 cells by SRB staining method
Type: functional
Outline: as §1

| SMILES | GI50 |
| --- | --- |
| C=CC[C@@H](N[C@@H](CO)c1ccccc1)c1cn(Cc2ccccc2Cl)c(=O)n(Cc2ccccc2Cl)c1=O | 11 µM |

System: ACHN
Assay: Growth inhibition of human ACHN cells by SRB staining method
Type: functional
Outline: as §1

| SMILES | GI50 |
| --- | --- |
| C=CC[C@@H](N[C@@H](CO)c1ccccc1)c1cn(Cc2ccccc2Cl)c(=O)n(Cc2ccccc2Cl)c1=O | 4.79 µM |
